The values below come from paper PMC4180826 (Scientific Reports, 2014).

By stoichiometry N is commonly meant a count of units in the complex or per binding partner. In general, Kd refers to the equilibrium constant for the complex coming apart. A low value points to higher affinity.

For series [1] the following is noted: "under the same conditions"; cited from earlier work.
A short description of series [2]: Fe. Format: binding. The conditions noted are these: until molar ratio Fe (II) to peptide 1 of 1:1; peptide 1 10.0 μM; TBS pH 7.4.
Series [3] in a line: Transmission electron microscopy, aggregation and disaggregation. Format: physicochemical. The procedure, abridged:
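Droplets of the peptide, the test compound, or the test compound bound to NK1R at 1:1 molar ratio were placed on carbon-coated holey grids. The NK1R sample alone was negatively stained with sodium phosphotungstate and dried at room temperature for 12 h before TEM imaging.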

Series [4] can be described thus: Relaxivity r1, 0.5 T MR system. In kind it is physicochemical. The conditions noted are these: TBS pH 7.4, 50.0 mM Tris, 50.0 mM NaCl, 37 °C, 1-100 μM, inversion recovery, slope of 1/T1 versus concentration.
Series [5] has as its target probe 1 (terpyridine-Fe (II) complex of the Gd (III)-DOTA peptide 1, a modified substance P). The experiment in a line: T1 relaxation rate.
The target is the same in series [6]. The experiment in a line: other fluorescence titration.
Series [7] has the same target. The experiment in a line: fluorescence polarisation. Background: In fluorescence polarisation assays a small probe gives low polarisation when free and higher when bound to something large.

On to `O=C([O-])CN(CCN(CC(=O)[O-])CC(=O)O)CCN(CC(=O)[O-])CC(=O)O.[Gd+3]` [Gd-(DTPA)], for which the “relaxivity r1, clinical contrast agents” value in series [1] was 4.6 mM⁻¹ s⁻¹.

Turning to `CC(O)CN1CCN(CC(=O)[O-])CCN(CC(=O)[O-])CCN(CC(=O)[O-])CC1.[Gd+3]` (stereo not shown) [Gd-(HP-DO3A)], the “relaxivity r1, clinical contrast agents” value in series [1] was 4.3 mM⁻¹ s⁻¹.

As for “MLGFFQQPKPRKKKKKK(Tpy)K(Tpy)KK(Dye)DOTA [peptide 1]”, the “fluorescence at 610 nm upon addition of Fe (II) ions” value in series [2] is recorded as “decreased”. Also, the “length (TEM)” value in series [3] (nanofibers, peptide 1 alone, 10.0 μM in TBS pH 7.4) was “several hundred nm”. The “diameter (TEM)” value in series [3] (threadlike network of nanofibers, peptide 1 alone, 10.0 μM in TBS pH 7.4) was “approximately 3.5 nm”. In series [4], the “relaxivity r1” value was determined as 11.8 mM⁻¹ s⁻¹.

Consider “neurokinin-1 receptor (NK1R), recombinant”, for which the stoichiometry N in series [5] was 1 probe 1:NK1R. This molecule also displayed a fold increase of the fluorescence intensity of probe 1 at 610 nm in series [6] of 3 fold. Further, in series [7], the dissociation constant (Kd) worked out at 2300 nM.

B1: NK1R: recombinant NK1R (TACR1) expressed in Rosetta (DE3), purified using nickel affinity chromatography (protein)
chain: MDNVLPVDSDLSPNISTNTSEPNQFVQPAWQIVLWAAAYTVIVVTSVVGNVVVMWIILAHKRMRTVTNYFLVNLAFAEASMAAFNTVVNFTYAVHNEWYYGLFYCKFHNFFPIAAVFASIYSMTAVAFDRYMAIIHPLQPRLSATATKVVICVIWVLALLLAFPQGYYSTTETMPSRVVCMIEWPEHPNKIYEKVYHICVTVLIYFLPLLVIGYAYTVVGITLWASEIPGDSSDRYHEQVSAKRKVVKMMIVVVCTFAICWLPFHIFFLLPYINPDLYLKKFIQQVYLAIMWLAMSSTMYNPIIYCCLNDRFRLGFKHAFRCCPFISAGDYEGLEMKSTRYLQTQGSVYKVSRLETTISTVVGAHEEEPEDGPKATPSSLDLTSNCSSRSDSKTMTESFSFSSNVLS
As for B1, the “diameter (TEM)” value in series [3] (NK1R multimers, 1.0 μM, stained with sodium phosphotungstate 2.0 wt%, TBS pH 7.4) is recorded as “approximately 3.8 nm”.
